Common to all, as to format: functional
Common to all, as to conditions: read-out: GI

Test [1] concerns MCF7. The test can be described thus: Antitumor activity against human MCF7 cells assessed as growth inhibition at 10 uM relative to control. The method, boiled down: (§1)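 After drug addition, plates were incubated 48 h at 37 °C under 5% CO2. Adherent cells were fixed with cold TCA (10% final, 60 min, 4 °C) and suspension cells with 16% final TCA. Staining used 0.4% SRB in 1% acetic acid, solubilized in 10 mM trizma, read at A515. Percent growth was calculated from time-zero, control and treated absorbances.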

Test [2] concerns HCT-15. The test can be described thus: Antitumor activity against human HCT-15 cells assessed as growth inhibition at 10 uM relative to control. The method, boiled down:
as §1

In test [3] the test system is HT-29. The test can be described thus: Antitumor activity against human HT-29 cells assessed as growth inhibition at 10 uM relative to control. The method, boiled down: as §1
The test system of test [4] is NCI-H460. The test can be described thus: Antitumor activity against human NCI-H460 cells assessed as growth inhibition at 10 uM relative to control. In outline:
as §1

Test [5] concerns UACC-62. The test can be described thus: Antitumor activity against human UACC-62 cells assessed as growth inhibition at 10 uM relative to control. The method, boiled down:
(§2)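 Drug exposure 48 h at 37 °C, 5% CO2. Adherent cells fixed with cold TCA (10% final), suspension cells with TCA (16% final). Stained with 0.4% SRB in 1% acetic acid, dissolved in 10 mM Tris, A515. Growth relative to time-zero and untreated control.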

In test [6] the test system is TK-10. The test can be described thus: Antitumor activity against human TK-10 cells assessed as growth inhibition at 10 uM relative to control. In outline: as §2
Test [7] concerns SK-OV-3. The test can be described thus: Antitumor activity against human SK-OV-3 cells assessed as growth inhibition at 10 uM relative to control. In outline:
as §2

Test [8] has as its system OVCAR-5. The test can be described thus: Antitumor activity against human OVCAR-5 cells assessed as growth inhibition at 10 uM relative to control. The method, boiled down: as §1
Test [9] deals with OVCAR-4. The test can be described thus: Antitumor activity against human OVCAR-4 cells assessed as growth inhibition at 10 uM relative to control. In outline:
as §1

Test [10] deals with CAKI-1. The test can be described thus: Antitumor activity against human CAKI-1 cells assessed as growth inhibition at 10 uM relative to control. In outline:
as §1

The test system of test [11] is UACC-257. The test can be described thus: Antitumor activity against human UACC-257 cells assessed as growth inhibition at 10 uM relative to control. The method, boiled down: as §2
The test system of test [12] is SN12C. The test can be described thus: Antitumor activity against human SN12C cells assessed as growth inhibition at 10 uM relative to control. The method, boiled down: as §2
Test [13] has as its system A549. The test can be described thus: Antitumor activity against human A549 cells assessed as growth inhibition at 10 uM relative to control. In outline:
as §1

Test [14] has as its system SK-MEL-2. The test can be described thus: Antitumor activity against human SK-MEL-2 cells assessed as growth inhibition at 10 uM relative to control. In outline: as §1

These results are taken from ChEMBL document CHEMBL5376013, “Design, synthesis and biological evaluation of novel morpholinopyrimidine-5-carbonitrile derivatives as dual PI3K/mTOR inhibitors” (RSC Med Chem, 2024).

Regarding `CSc1nc(O)c(C#N)c(-c2ccc(Cl)cc2)n1`, the inhibition of growth at 10 µM was 11% in test [1]; less than 1% in test [2]; less than 1% in [3]; less than 1% in test [4]; less than 1% in test [5]; less than 1% in test [6]. In addition, the inhibition of growth at 10 µM in [7], in [8], in test [9], in test [10], in test [11] and in test [12] was less than 1% each time. Also, the inhibition of growth at 10 µM in test [13] and in [14] was less than 1% in each case.
`CSc1nc(Cl)c(C#N)c(-c2ccc(Cl)cc2)n1`: the inhibition of growth at 10 µM is 1% in test [1]; less than 1% in test [2]; less than 1% in [3]; less than 1% in test [4]; 25.6% in test [5]; less than 1% in [6]. Besides, the inhibition of growth at 10 µM in [7], in [8], in [9], in test [10], in test [11] and in test [12] was less than 1% each time. For the same compound, the inhibition of growth at 10 µM in test [13] and in [14] was less than 1% throughout.
Take `N#Cc1c(-c2ccc(Cl)cc2)[nH]c(=S)[nH]c1=O`: the inhibition of growth at 10 µM in [1], in [2], in [3], in [4], in test [5] and in test [6] was less than 1% each time. The inhibition of growth at 10 µM in test [7] was less than 1%; in test [8], 33.4%; in test [9], less than 1%; in [10], less than 1%; in test [11] it was less than 1%; in test [12], less than 1%. Besides, the inhibition of growth at 10 µM in test [13] and in test [14] was less than 1% throughout.
`N#Cc1c(-c2ccc(Cl)cc2)nc(NN2C(=O)CCC2=O)nc1N1CCOCC1`: the inhibition of growth at 10 µM in test [1] is 1%; in [2] it was less than 1%; in test [3], less than 1%; in test [4], less than 1%; in test [5], less than 1%; in test [6], less than 1%. Besides, the inhibition of growth at 10 µM in [7], in test [8], in [9], in test [10], in [11] and in test [12] was less than 1% throughout. Besides, the inhibition of growth at 10 µM in [13] and in [14] was less than 1% in each case.
For `N#Cc1c(-c2ccc(Cl)cc2)nc(N2NC(=O)CC2=N)nc1N1CCOCC1`, the inhibition of growth at 10 µM in test [1] is 1%; in [2] it was less than 1%; in test [3] it was less than 1%; in [4] it was less than 1%; in test [5], 86.2%; in test [6], less than 1%. Further, the inhibition of growth at 10 µM in test [7], in [8], in test [9], in test [10], in test [11] and in [12] was less than 1% in each case. In addition, the inhibition of growth at 10 µM in test [13] and in [14] was less than 1% in each case.
As to `CC1=NN(c2nc(-c3ccc(Cl)cc3)c(C#N)c(N3CCOCC3)n2)C(=O)C1`, the inhibition of growth at 10 µM in [1] is 1%; in test [2] it was 10.3%; in [3], less than 1%; in test [4], less than 1%; in test [5], 21%; in test [6] it was less than 1%. The inhibition of growth at 10 µM in [7] was 13.4%; in test [8] it was 15.2%; in test [9], 48.5%; in test [10], 29.9%; in test [11] it was less than 1%; in test [12] it was 112%. Moreover, the inhibition of growth at 10 µM in test [13] is less than 1%; in [14], 12.9%.
On to `CSc1nc(-c2ccc(Cl)cc2)c(C#N)c(N2CCOCC2)n1`, for which the inhibition of growth at 10 µM was 1% in test [1]; less than 1% in test [2]; 15.3% in [3]; less than 1% in test [4]; less than 1% in test [5]; less than 1% in [6]. Further, the inhibition of growth at 10 µM in [7] was 11%; in test [8], less than 1%; in [9] it was 18.2%; in test [10], 13.7%; in [11], less than 1%; in test [12], less than 1%. Further, the results for the inhibition of growth at 10 µM in test [13] and in [14] were 10.8% and less than 1%, respectively.
Take `N#Cc1c(-c2ccc(Cl)cc2)nc(N/N=C2/C(=O)Nc3ccccc32)nc1N1CCOCC1`: the inhibition of growth at 10 µM in test [1] is 1%; in [2], 1%; in [3], less than 1%; in test [4], 17.6%; in [5], less than 1%; in test [6], less than 1%. For the same compound, the inhibition of growth at 10 µM in test [7], in [8], in test [9], in test [10], in test [11] and in test [12] was less than 1% throughout. The inhibition of growth at 10 µM is 12.9% in [13] and less than 1% in test [14].
Turning to `N#Cc1c(-c2ccc(Cl)cc2)nc(NN2C(=O)c3ccccc3C2=O)nc1N1CCOCC1`, the inhibition of growth at 10 µM in test [1] is 1%; in test [2], less than 1%; in test [3], less than 1%; in [4] it was less than 1%; in [5], less than 1%; in test [6] it was less than 1%. Further, the inhibition of growth at 10 µM in test [7], in test [8], in test [9], in test [10], in [11] and in test [12] was less than 1% in each case. Further, the inhibition of growth at 10 µM in test [13] and in test [14] was less than 1% throughout.
As to `Cc1cc(C)n(-c2nc(-c3ccc(Cl)cc3)c(C#N)c(N3CCOCC3)n2)n1`, the inhibition of growth at 10 µM in [1] is less than 16%; in test [2] it was less than 1%; in test [3], less than 1%; in test [4], less than 1%; in [5], less than 1%; in test [6] it was less than 1%. Further, the inhibition of growth at 10 µM in [7] was 15.2%; in test [8] it was less than 1%; in test [9], less than 1%; in test [10] it was 28.1%; in test [11], less than 1%; in test [12], 12.8%. The inhibition of growth at 10 µM in test [13] and in test [14] was less than 1% throughout.
`N#Cc1c(-c2ccc(Cl)cc2)nc(NN)nc1N1CCOCC1`: the inhibition of growth at 10 µM in test [1] was 1%; in [2], less than 1%; in [3], less than 1%; in test [4], less than 1%; in test [5], 10.7%; in test [6], less than 1%. The inhibition of growth at 10 µM in [7] was less than 1%; in test [8], less than 1%; in test [9], less than 1%; in test [10] it was 20.8%; in test [11], less than 1%; in test [12], less than 1%. Besides, the inhibition of growth at 10 µM in test [13] and in test [14] was less than 1% throughout.
